Assay results collected from several papers.
Protocols differ between the studies behind these lines.
Read-out: metabolic stability
Host: human
Sample: liver microsomes

| Structure (SMILES) | tested at | pH | microsomal CLint |
| --- | --- | --- | --- |
| Cn1cnc(-c2nc3ccccn3c2Nc2ccc(F)cc2)c1 | 3 µM | pH 7.4 | 17 µL/min/mg |
| c1ccc(C2CCN(c3nc(-c4ccco4)nc4ccccc34)C2)nc1 (stereo not shown) | – | – | 149 µL/min/mg |
| CN(C)C(=O)c1ccc(-c2c(-c3ccccn3)nc3n2CCC3)cc1 | 3 µM | pH 7.4 | < 3 µL/min/mg |
| O=[N+]([O-])c1ccc(Nc2ccnc3ccc(-c4ccc(S(=O)(=O)N5CCOCC5)cc4)cc23)cn1 | – | – | 106 µL/min/mg |
| C[S+]([O-])c1ccc(-c2c(-c3ccccn3)nc3n2CCC3)cc1 (stereo not shown) | 3 µM | pH 7.4 | < 3 µL/min/mg |
| CN1CCN(c2nc(-c3ccccn3)nc3ccccc23)CC1 | – | – | < 1 µL/min/mg |
| O=S(=O)(c1ccc(-c2ccc3nccc(Nc4ccncc4)c3c2)cc1)N1CCOCC1 | – | – | 82.4 µL/min/mg |
| COc1cc2[nH]c(C)c(-c3ccc(N(C)C)cc3)c(=O)c2cc1Cl | 1 µM | – | 15 µL/min/mg |
| CCn1cc2c(N3CCC(c4ccccn4)C3)nc(-c3ccccn3)nc2n1 (stereo not shown) | – | – | < 1 µL/min/mg |
| COc1cc2[nH]c(C)c(-c3ccc(F)cc3F)c(=O)c2cc1Cl | 1 µM | – | 9 µL/min/mg |
| COc1ccn2c(Nc3ccccc3F)c(-c3ccncn3)nc2c1 | 3 µM | pH 7.4 | 120 µL/min/mg |
| COc1cc2[nH]c(C)c(-c3ccc(S(=O)(=O)N(C)C)cc3)c(=O)c2cc1Cl | 1 µM | – | 17 µL/min/mg |
| c1ccc(-c2nc(N3CCCC3)c3ccccc3n2)nc1 | – | – | 62 µL/min/mg |
